From ChEMBL document CHEMBL4312005, “Optimization of pyrrolizine-based Schiff bases with 4-thiazolidinone motif: Design, synthesis and investigation of cytotoxicity and anti-inflammatory potency” (Eur J Med Chem, 2020)

What was measured:
MRC5 = experiment: Cytotoxicity against human MRC5 cells assessed as reduction in cell growth incubated for 72 hrs by MTT assay; type: cell-based; conditions: MRC5, 72 h
Summary of the method: (§1)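 MTT assay on MCF-7, A2780, HT29 and normal MRC5 fibroblast lines (ATCC) grown in DMEM with 10% FBS. Cells exposed to compounds for 72 h, then reduced MTT read at 570 nm.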

HT-29 = experiment: Antiproliferative activity against human HT-29 cells assessed as reduction in cell growth incubated for 72 hrs by MTT assay; type: functional, cell-based; conditions: HT-29, 72 h; summary of the method: as §1
MCF7 [1] = experiment: Cell cycle arrest in human MCF7 cells assessed as G2/M phase accumulation at 1 uM incubated for 24 hrs by propidium iodide based flow cytometry (reference value: 17.2 to 26.8 %); type: functional
MCF7 [2] = experiment: Induction of apoptosis in human MCF7 cells assessed as late apoptotic cells at 5 uM incubated for 24 hrs by annexin V FITC and propidium iodide staining based flow cytometry (reference value: 0 to 2.5 %); type: functional
MCF7 [3] = experiment: Cell cycle arrest in human MCF7 cells assessed as G2/M phase accumulation at 10 uM incubated for 24 hrs by propidium iodide based flow cytometry (reference value: 17.2 to 26.8 %); type: functional
MCF7 [4] = experiment: Antiproliferative activity against human MCF7 cells assessed as cell viability at 5 uM incubated for 48 hrs by MTT assay (reference value: 100 %); type: functional; conditions: MCF7, 48 h, read-out: Activity
Summary of the method: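 Preliminary single-dose screen by MTT assay. MCF-7 cells grown in DMEM/10% FBS were exposed to 5 μM compound for 48 h, and growth% was determined. Values are mean ± S.D., n = 6.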

MCF7 [5] = experiment: Cell cycle arrest in human MCF7 cells assessed as G2/M phase accumulation at 5 uM incubated for 24 hrs by propidium iodide based flow cytometry (reference value: 17.2 to 26.8 %); type: functional
MCF7 [6] = experiment: Cell cycle arrest in human MCF7 cells assessed as subG1 accumulation at 1 uM incubated for 24 hrs by propidium iodide based flow cytometry (reference value: 0.6 to 3 %); type: functional
MCF7 [7] = experiment: Induction of apoptosis in human MCF7 cells assessed as necrotic cells at 5 uM incubated for 24 hrs by annexin V FITC and propidium iodide staining based flow cytometry (reference value: 4.1 to […]); type: functional
MCF7 [8] = experiment: Induction of apoptosis in human MCF7 cells assessed as viable cells at 1 uM incubated for 24 hrs by annexin V FITC and propidium iodide staining based flow cytometry (reference value: 76 to 95.9 %); type: functional; conditions: MCF7, 24 h, read-out: Activity
MCF7 [9] = experiment: Induction of apoptosis in human MCF7 cells assessed as necrotic cells at 1 uM incubated for 24 hrs by annexin V FITC and propidium iodide staining based flow cytometry (reference value: 4.1 to […]); type: functional
MCF7 [10] = experiment: Cell cycle arrest in human MCF7 cells assessed as subG1 accumulation at 5 uM incubated for 24 hrs by propidium iodide based flow cytometry (reference value: 0.6 to 3 %); type: functional
[11] = Selectivity index, ratio of IC50 for cytotoxicity against human MRC5 cells to IC50 for antiproliferative activity against human HT-29 cells; conditions: MRC5 cells versus HT-29 cells
MCF7 [12] = experiment: Antiproliferative activity against human MCF7 cells assessed as reduction in cell growth incubated for 72 hrs by MTT assay; type: functional, cell-based; conditions: MCF7, 72 h; summary of the method: as §1
MCF7 [13] = experiment: Cell cycle arrest in human MCF7 cells assessed as S phase accumulation at 10 uM incubated for 24 hrs by propidium iodide based flow cytometry (reference value: 17.3 to 28.5 %); type: functional
MCF7 [14] = experiment: Induction of apoptosis in human MCF7 cells assessed as late apoptotic cells at 1 uM incubated for 24 hrs by annexin V FITC and propidium iodide staining based flow cytometry (reference value: 0 to 2.5 %); type: functional
MCF7 [15] = experiment: Cell cycle arrest in human MCF7 cells assessed as S phase accumulation at 1 uM incubated for 24 hrs by propidium iodide based flow cytometry (reference value: 17.3 to 28.5 %); type: functional
[16] = Selectivity index, ratio of IC50 for cytotoxicity against human MRC5 cells to IC50 for antiproliferative activity against human MCF7 cells; conditions: MRC5 cells versus MCF7 cells
[17] = Selectivity index, ratio of IC50 for cytotoxicity against human MRC5 cells to IC50 for antiproliferative activity against human A2780 cells; conditions: MRC5 cells versus A2780 cells
MCF7 [18] = experiment: Induction of apoptosis in human MCF7 cells assessed as early apoptotic cells at 5 uM incubated for 24 hrs by annexin V FITC and propidium iodide staining based flow cytometry (reference value: 0 to 9 %); type: functional
MCF7 [19] = experiment: Cell cycle arrest in human MCF7 cells assessed as G1 accumulation at 1 uM incubated for 24 hrs by propidium iodide based flow cytometry (reference value: 49.6 to 55.1 %); type: functional
MCF7 [20] = experiment: Cell cycle arrest in human MCF7 cells assessed as subG1 accumulation at 10 uM incubated for 24 hrs by propidium iodide based flow cytometry (reference value: 0.6 to 3 %); type: functional
[21] = target: Prostaglandin G/H synthase 1 (Homo sapiens, UniProt P23219); experiment: Inhibition of human COX1 using arachidonic acid as substrate incubated for 2 mins by ELISA method
Chain of Prostaglandin G/H synthase 1 (P23219 whole entry): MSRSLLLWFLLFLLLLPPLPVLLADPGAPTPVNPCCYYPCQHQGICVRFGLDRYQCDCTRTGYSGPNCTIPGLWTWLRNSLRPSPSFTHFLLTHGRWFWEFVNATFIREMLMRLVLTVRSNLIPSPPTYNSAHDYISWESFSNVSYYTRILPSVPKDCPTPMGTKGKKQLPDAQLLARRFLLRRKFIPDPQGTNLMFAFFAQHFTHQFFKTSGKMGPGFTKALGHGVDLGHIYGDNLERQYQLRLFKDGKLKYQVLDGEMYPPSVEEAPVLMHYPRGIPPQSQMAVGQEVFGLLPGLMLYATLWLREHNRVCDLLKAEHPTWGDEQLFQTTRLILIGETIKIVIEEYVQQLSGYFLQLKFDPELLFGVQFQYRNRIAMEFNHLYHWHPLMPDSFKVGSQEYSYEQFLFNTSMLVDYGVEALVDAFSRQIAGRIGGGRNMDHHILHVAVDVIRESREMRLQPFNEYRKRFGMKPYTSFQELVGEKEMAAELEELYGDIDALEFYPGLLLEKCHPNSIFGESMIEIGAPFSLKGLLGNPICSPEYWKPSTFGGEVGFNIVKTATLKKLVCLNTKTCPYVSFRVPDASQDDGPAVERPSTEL

Rattus norvegicus [22] = experiment: Antiinflammatory activity against albino rats assessed as inhibition of carrageenan-induced paw edema at 0.5 mmol, po measured after 2 hrs relative to control; type: functional
Summary of the method: (§2)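 Carrageenan rat paw edema (Winter method) in male and female adult albino rats (100-140 g). […] Swelling inhibition expressed as % of control at 2-4 h after carrageenan injection.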

A2780 = experiment: Antiproliferative activity against human A2780 cells assessed as reduction in cell growth incubated for 72 hrs by MTT assay; type: functional, cell-based; conditions: A2780, 72 h; summary of the method: as §1
MCF7 [23] = experiment: Cell cycle arrest in human MCF7 cells assessed as S phase accumulation at 5 uM incubated for 24 hrs by propidium iodide based flow cytometry (reference value: 17.3 to 28.5 %); type: functional
MCF7 [24] = experiment: Induction of apoptosis in human MCF7 cells assessed as necrotic cells at 10 uM incubated for 24 hrs by annexin V FITC and propidium iodide staining based flow cytometry (reference value: 4.1 to […]); type: functional
MCF7 [25] = experiment: Induction of apoptosis in human MCF7 cells assessed as early apoptotic cells at 10 uM incubated for 24 hrs by annexin V FITC and propidium iodide staining based flow cytometry (reference value: 0 to 9 %); type: functional
Rattus norvegicus [26] = experiment: Antiinflammatory activity against albino rats assessed as inhibition of carrageenan-induced paw edema at 0.5 mmol, po measured after 4 hrs relative to control; type: functional; summary of the method: as §2
MCF7 [27] = experiment: Induction of apoptosis in human MCF7 cells assessed as viable cells at 10 uM incubated for 24 hrs by annexin V FITC and propidium iodide staining based flow cytometry (reference value: 76 to 95.9 %); type: functional; conditions: MCF7, 24 h, read-out: Activity
MCF7 [28] = experiment: Induction of apoptosis in human MCF7 cells assessed as late apoptotic cells at 10 uM incubated for 24 hrs by annexin V FITC and propidium iodide staining based flow cytometry (reference value: 0 to 2.5 %); type: functional
MCF7 [29] = experiment: Cell cycle arrest in human MCF7 cells assessed as G1 accumulation at 5 uM incubated for 24 hrs by propidium iodide based flow cytometry (reference value: 49.6 to 55.1 %); type: functional
MCF7 [30] = experiment: Cell cycle arrest in human MCF7 cells assessed as G1 accumulation at 10 uM incubated for 24 hrs by propidium iodide based flow cytometry (reference value: 49.6 to 55.1 %); type: functional
MCF7 [31] = experiment: Induction of apoptosis in human MCF7 cells assessed as viable cells at 5 uM incubated for 24 hrs by annexin V FITC and propidium iodide staining based flow cytometry (reference value: 76 to 95.9 %); type: functional; conditions: MCF7, 24 h, read-out: Activity
MCF7 [32] = experiment: Induction of apoptosis in human MCF7 cells assessed as early apoptotic cells at 1 uM incubated for 24 hrs by annexin V FITC and propidium iodide staining based flow cytometry (reference value: 0 to 9 %); type: functional
Rattus norvegicus [33] = experiment: Antiinflammatory activity against albino rats assessed as inhibition of carrageenan-induced paw edema at 25 mg/kg, po measured after 2 hrs relative to control; type: functional; summary of the method: as §2
Rattus norvegicus [34] = experiment: Antiinflammatory activity against albino rats assessed as inhibition of carrageenan-induced paw edema at 25 mg/kg, po measured after 4 hrs relative to control; type: functional; summary of the method: as §2

## CS(=O)(=O)CCNCc1ccc(-c2ccc3ncnc(Nc4ccc(OCc5cccc(F)c5)c(Cl)c4)c3c2)o1 [LAPATINIB]
MRC5
  IC50: 13.7 µM
HT-29
  IC50: 12.7 µM

## N#Cc1c(/N=C/c2ccc(O)cc2)c(C(=O)Nc2ccc(Br)cc2)n2c1CCC2
MCF7 [1]
  Activity: 14.2%
MCF7 [2]
  Activity: 7.4%
MCF7 [3]
  Activity: 19.8%
MCF7 [4]
  viability at 5 µM: 69%
MCF7 [5]
  Activity: 22%
MCF7 [6]
  Activity: 0.4%
MCF7 [7]
  Activity: 17.8%
MCF7 [8]
  viability at 1 µM: 65.7%
MCF7 [9]
  Activity: 14.3%
MCF7 [10]
  Activity: 0.4%
[11]
  selectivity ratio: 2 to 52
MCF7 [12]
  IC50: 0.49 µM
MCF7 [13]
  Activity: 51.9%
MCF7 [14]
  Activity: 9.8%
MCF7 [15]
  Activity: 54.1%
[16]
  selectivity ratio: 2 to 52
[17]
  selectivity ratio: 2 to 52
MCF7 [18]
  Activity: 8.6%
MRC5
  IC50: 25 µM
MCF7 [19]
  Activity: 31.7%
MCF7 [20]
  Activity: 0.8%
[21]
  IC50: 72 µM
Rattus norvegicus [22]
  inhibition (INH): 28.15%
A2780
  IC50: 0.47 µM
HT-29
  IC50: 14.5 µM
MCF7 [23]
  Activity: 49.7%
MCF7 [24]
  Activity: 20.6%
MCF7 [25]
  Activity: 5%
Rattus norvegicus [26]
  inhibition (INH): 44.51%
MCF7 [27]
  viability at 10 µM: 69.2%
MCF7 [28]
  Activity: 5.2%
MCF7 [29]
  Activity: 28.9%
MCF7 [30]
  Activity: 27.9%
MCF7 [31]
  viability at 5 µM: 66.3%
MCF7 [32]
  Activity: 10.2%

## CC/C=N/c1c(C#N)c2n(c1C(=O)Nc1ccc(C)cc1)CCC2
MCF7 [12]
  IC50: 0.84 µM
MRC5
  IC50: 0.56 µM
[21]
  IC50: 27.7 µM
A2780
  IC50: 3.88 µM
HT-29
  IC50: 0.61 µM

## CCC1SCC(=O)N1c1c(C#N)c2n(c1C(=O)Nc1ccc(C)cc1)CCC2 (stereo not given)
MCF7 [12]
  IC50: 0.47 µM
[16]
  selectivity ratio: 3 to 15
[17]
  selectivity ratio: 3 to 15
MRC5
  IC50: 1.7 µM
[21]
  IC50: > 100 µM
A2780
  IC50: 0.11 µM
HT-29
  IC50: 0.12 µM

## N#Cc1c(/N=C/c2cccs2)c(C(=O)Nc2ccc(Br)cc2)n2c1CCC2
MCF7 [4]
  viability at 5 µM: 77%
[11]
  selectivity ratio: 1 to 10
MCF7 [12]
  IC50: 9.41 µM
[16]
  selectivity ratio: 1 to 10
[17]
  selectivity ratio: 1 to 10
MRC5
  IC50: 23.1 µM
[21]
  IC50: > 100 µM
A2780
  IC50: 19.3 µM
HT-29
  IC50: 3.65 µM

## CC/C=N/c1c(C#N)c2n(c1C(=O)Nc1ccccc1)CCCC2
MCF7 [12]
  IC50: 1.43 µM
MRC5
  IC50: 1.53 µM
[21]
  IC50: 27.2 µM
A2780
  IC50: 15.6 µM
HT-29
  IC50: 0.14 µM

## Cc1ccc(-c2cc(C(F)(F)F)nn2-c2ccc(S(N)(=O)=O)cc2)cc1 [CELECOXIB]
Rattus norvegicus [33]
  inhibition in vivo at 25 mg/kg: 37%
Rattus norvegicus [34]
  inhibition in vivo at 25 mg/kg: 67.4%
